# Assay results taken from PubChem BioAssay.
# The source made the active and inactive calls.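 Rule for the calls, unless noted: active = viability increase at or above a cutoff of the median across tested compounds plus 3 SD (cut at about 8.5% in these data, passing the limit was not always enough); inconclusive = some gains above the cutoff, reason not given; inactive = the rest.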
# Assay: Restrictive medium S. cerevisiae growth inhibition, OD615, pilot screen of yeast lifespan reduction project, restrictive growth control (AID 706;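 active = growth inhibition above a set limit, 3 SD over mean compound inhibition, in both replicates, cut at about 43% in these data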;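 note: modified DeaD lifespan yeast strain shifted to restrictive glucose medium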)
# Details: OD615, 48 h, at 10 µM, stronger effect = higher value
# Summary of the method: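 System: modified S. cerevisiae. Buffer or medium: CSMM-D glucose medium. Incubation: 4 h pre-growth plus 48 h compound exposure, 30 °C. Detection: absorbance (optical density) measured at 615 nm.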
row,SMILES,growth inhibition
1,CCCCN=CC1=C(O)C(C(=O)OC)C(C)(C)CC1=O (stereo not given),-5.23% (inactive)
2,Cc1ccc(C)c(C(=O)CC2(O)C(=O)N(C)c3ccccc32)c1 (stereo not given),-12.9% (inactive)
3,CC(=O)C1=C(C)Nc2ncnn2C1c1cccc(OCc2ccccc2)c1 (stereo not given),-0.16% (inactive)
4,Cc1ccc(C(=O)CC2(O)C(=O)N(C)c3ccc(Br)cc32)c(C)c1 (stereo not given),9.8% (inactive)
5,Fc1cccc(Nc2ncnc3c2cnn3-c2ccccc2)c1,-6.66% (inactive)
6,COc1ccc(NC(=O)NCCN2C(=O)C3C4C=CC(C4)C3C2=O)cc1 (stereo not given),10.4% (inactive)
7,Cc1ccc(C)c(NC(=O)CSc2nnc(-c3ccccc3)o2)c1,-0.695% (inactive)
8,O=C(NCCCN1CCOCC1)c1cc(-c2ccc(O)cc2)on1,-16.8% (inactive)
9,CCOC(=O)c1ccc(NC(=O)Cn2cc3c(n2)CCC(C)C3)cc1 (stereo not given),5.5% (inactive)
10,N#C/C(C(=O)N1CCOCC1)=C1/SC=C(c2ccccc2)N1c1ccccc1,-17.9% (inactive)
11,COc1ccc(C(=O)c2coc3ccc(O)c(CN4CCCCC4)c23)cc1,-4.88% (inactive)
12,CCn1c(C(=O)N2CCC(C(=O)N3CCN(c4ccccn4)CC3)CC2)cc2sccc21,-12.2% (inactive)
13,CCOC(=O)N1CCN(Cc2nc3c(c(=O)n(C)c(=O)n3C)n2Cc2ccccc2)CC1,-4.35% (inactive)
14,CN1CCN(C(=O)c2ccc(CS(=O)(=O)c3c(Cl)cccc3Cl)o2)CC1,-12% (inactive)
15,CN(C)CCCN1C(=O)c2oc3ccc(Cl)cc3c(=O)c2C1c1cccnc1 (stereo not given),4.2% (inactive)
16,O=C(CSc1nnc2ccccn12)c1ccccc1,-10.6% (inactive)
17,Cc1ccccc1Cn1ccc(NC(=O)c2onc(C)c2Cl)n1,2.75% (inactive)
18,CN(CCCNC(=O)c1cn(C)c2ccc(S(=O)(=O)N(C)C)cc2c1=O)c1ccccc1,-0.125% (inactive)
19,NC(=O)CN1C(=O)C(O)(CC(=O)c2ccccc2O)c2ccccc21 (stereo not given),-10.4% (inactive)
20,CC(C)CCN(C)C1CCN(S(=O)(=O)c2ccc(F)cc2)CC1,10.4% (inactive)

row,SMILES,growth inhibition
1,COc1ccc(C(C)N2CC34C=CC(O3)C(C(=O)OCC(C)C)C4C2=O)cc1 (stereo not given),-7.06% (inactive)
2,COc1ccc(Cl)cc1S(=O)(=O)N1CCN(c2ccc(F)cc2)CC1,-15.5% (inactive)
3,Cc1sc2nc(SCC(=O)NCCO)n(C)c(=O)c2c1C,-20.8% (inactive)
4,CC(=O)NCCc1nc2ccccc2[nH]1,6.51% (inactive)
5,CCN1C(=O)c2cccc3c(NC(=O)c4ccc(S(=O)(=O)N(C)C)cc4)ccc1c23,-15.2% (inactive)
6,Cc1nc2ccccc2c2oc(C(=O)N3CCN(C(=O)c4ccco4)CC3)cc12,2.71% (inactive)
7,c1ccc(Cn2nnc3c(N4CCCCCC4)ncnc32)cc1,-8.65% (inactive)
8,COC(=O)c1cn(C(=O)c2ccc(Br)o2)c2ccccc12,0.5% (inactive)
9,CS(=O)(=O)Nc1ccccc1C(=O)O,-1.03% (inactive)
10,Cn1cccc1Cc1nnc(SCC(=O)NCC2CCCO2)n1-c1ccc(F)cc1 (stereo not given),-5.59% (inactive)
11,Cc1ccc(Cn2c(=O)c3ccccc3n3c(CCC(=O)O)nnc23)cc1,7.7% (inactive)
12,COc1ccc(OCCSc2nc3ccccc3n2CC(=O)O)cc1,-5.21% (inactive)
13,CCCCSc1nc2c(cnn2-c2ccc(F)cc2)c(=O)[nH]1,-3.62% (inactive)
14,CCOc1ccc(NC(=O)C(C)Sc2nnc(C)n2C)cc1 (stereo not given),3.31% (inactive)
15,CCOc1ccc2[nH]c(C)cc(=O)c2c1,3.82% (inactive)
16,Cc1nc2ccccc2c2oc(C(=O)N3CCC(N4CCCCC4)CC3)cc12,-4.43% (inactive)
17,O=C(O)c1ccc2c(c1)C(=O)N(c1ccc(Cl)cn1)C2=O,-10.8% (inactive)
18,COc1cccc(-c2nc(CS(=O)(=O)CC(=O)NCc3ccc(Cl)cc3)c(C)o2)c1,-2.68% (inactive)
19,COc1ccc(C(NC(=O)c2ccco2)c2ccc(OC)c(OC)c2)cc1 (stereo not given),-19.3% (inactive)
20,CCOC(=O)N1CCC(NC(=O)CN2C(=O)CCSc3ccccc32)CC1,-4.73% (inactive)

# Assay: viability gain of MRP-1-high H69AR cells under doxorubicin, pilot screen, MRP-1 activator project, CellTiter-Glo, duplicate (AID 807);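 note: compound pretreatment 18-22 h then 72 h combined with doxorubicin; 0% = doxorubicin alone and 100% = vehicle without doxorubicin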
# Details: H69AR viability with doxorubicin, CellTiter-Glo luminescence; at 10 µM; stronger effect = higher value
row,SMILES,viability increase
1,CCCCN=CC1=C(O)C(C(=O)OC)C(C)(C)CC1=O (stereo not given),-0.63% (inactive)
2,Cc1ccc(C)c(C(=O)CC2(O)C(=O)N(C)c3ccccc32)c1 (stereo not given),-0.65% (inactive)
3,CC(=O)C1=C(C)Nc2ncnn2C1c1cccc(OCc2ccccc2)c1 (stereo not given),-0.76% (inactive)
4,Cc1ccc(C(=O)CC2(O)C(=O)N(C)c3ccc(Br)cc32)c(C)c1 (stereo not given),-4.61% (inactive)
5,Fc1cccc(Nc2ncnc3c2cnn3-c2ccccc2)c1,-5.13% (inactive)
6,COc1ccc(NC(=O)NCCN2C(=O)C3C4C=CC(C4)C3C2=O)cc1 (stereo not given),-0.53% (inactive)
7,Cc1ccc(C)c(NC(=O)CSc2nnc(-c3ccccc3)o2)c1,1.83% (inactive)
8,O=C(NCCCN1CCOCC1)c1cc(-c2ccc(O)cc2)on1,-6.65% (inactive)
9,CCOC(=O)c1ccc(NC(=O)Cn2cc3c(n2)CCC(C)C3)cc1 (stereo not given),0.35% (inactive)
10,N#C/C(C(=O)N1CCOCC1)=C1/SC=C(c2ccccc2)N1c1ccccc1,-1.27% (inactive)
11,COc1ccc(C(=O)c2coc3ccc(O)c(CN4CCCCC4)c23)cc1,-4.51% (inactive)
12,CCn1c(C(=O)N2CCC(C(=O)N3CCN(c4ccccn4)CC3)CC2)cc2sccc21,-3.83% (inactive)
13,CCOC(=O)N1CCN(Cc2nc3c(c(=O)n(C)c(=O)n3C)n2Cc2ccccc2)CC1,-4.1% (inactive)
14,CN1CCN(C(=O)c2ccc(CS(=O)(=O)c3c(Cl)cccc3Cl)o2)CC1,0.72% (inactive)
15,CN(C)CCCN1C(=O)c2oc3ccc(Cl)cc3c(=O)c2C1c1cccnc1 (stereo not given),-1.8% (inactive)
16,O=C(CSc1nnc2ccccn12)c1ccccc1,0.47% (inactive)
17,Cc1ccccc1Cn1ccc(NC(=O)c2onc(C)c2Cl)n1,4.68% (inactive)
18,CN(CCCNC(=O)c1cn(C)c2ccc(S(=O)(=O)N(C)C)cc2c1=O)c1ccccc1,-3.8% (inactive)
19,NC(=O)CN1C(=O)C(O)(CC(=O)c2ccccc2O)c2ccccc21 (stereo not given),-2.93% (inactive)
20,CC(C)CCN(C)C1CCN(S(=O)(=O)c2ccc(F)cc2)CC1,-2.68% (inactive)

row,SMILES,viability increase
1,COc1ccc(C(C)N2CC34C=CC(O3)C(C(=O)OCC(C)C)C4C2=O)cc1 (stereo not given),-2.51% (inactive)
2,COc1ccc(Cl)cc1S(=O)(=O)N1CCN(c2ccc(F)cc2)CC1,-2.08% (inactive)
3,Cc1sc2nc(SCC(=O)NCCO)n(C)c(=O)c2c1C,-1.81% (inactive)
4,CC(=O)NCCc1nc2ccccc2[nH]1,-0.62% (inactive)
5,CCN1C(=O)c2cccc3c(NC(=O)c4ccc(S(=O)(=O)N(C)C)cc4)ccc1c23,-5.59% (inactive)
6,Cc1nc2ccccc2c2oc(C(=O)N3CCN(C(=O)c4ccco4)CC3)cc12,-5.18% (inactive)
7,c1ccc(Cn2nnc3c(N4CCCCCC4)ncnc32)cc1,-0.65% (inactive)
8,COC(=O)c1cn(C(=O)c2ccc(Br)o2)c2ccccc12,0.03% (inactive)
9,CS(=O)(=O)Nc1ccccc1C(=O)O,-1.2% (inactive)
10,Cn1cccc1Cc1nnc(SCC(=O)NCC2CCCO2)n1-c1ccc(F)cc1 (stereo not given),-1.1% (inactive)
11,Cc1ccc(Cn2c(=O)c3ccccc3n3c(CCC(=O)O)nnc23)cc1,-1.33% (inactive)
12,COc1ccc(OCCSc2nc3ccccc3n2CC(=O)O)cc1,-0.98% (inactive)
13,CCCCSc1nc2c(cnn2-c2ccc(F)cc2)c(=O)[nH]1,-2.12% (inactive)
14,CCOc1ccc(NC(=O)C(C)Sc2nnc(C)n2C)cc1 (stereo not given),-0.82% (inactive)
15,CCOc1ccc2[nH]c(C)cc(=O)c2c1,-2.11% (inactive)
16,Cc1nc2ccccc2c2oc(C(=O)N3CCC(N4CCCCC4)CC3)cc12,-4.92% (inactive)
17,O=C(O)c1ccc2c(c1)C(=O)N(c1ccc(Cl)cn1)C2=O,-2.33% (inactive)
18,COc1cccc(-c2nc(CS(=O)(=O)CC(=O)NCc3ccc(Cl)cc3)c(C)o2)c1,-3.55% (inactive)
19,COc1ccc(C(NC(=O)c2ccco2)c2ccc(OC)c(OC)c2)cc1 (stereo not given),-4.05% (inactive)
20,CCOC(=O)N1CCC(NC(=O)CN2C(=O)CCSc3ccccc32)CC1,1.02% (inactive)
